Assay results from ChEMBL document CHEMBL1122368, “Synthesis and antihypertensive activity of some new quinazoline derivatives” (1983).

What was measured:
Rattus norvegicus [1] = test: Hypotensive activity in anesthetized rats, dose that produced a 30% fall in mean blood pressure; format: functional
Method in brief: (§1)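 Normotensive rats under urethane anaesthesia, arterial pressure recorded, femoral vein cannulated. Dosing iv in rising doses (0.01, 0.1, 1, 10 μmol/kg) at 30-min intervals, 1 mL/kg over 2 min; solvent-treated controls. Colonic temperature held at 38.0 ± 0.3 °C. Effect read at its maximum, 1–5 min after injection. ED30 is the dose (μmol/kg) giving a 30% fall in mean blood pressure.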

Rattus norvegicus [2] = test: Hypotensive activity in anesthetized rats, dose that produced a 30% fall in mean blood pressure after 30 minutes; format: functional
Method in brief: as §1, with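 “solvent controls; colonic” for “solvent-treated controls. Colonic”, “temperature” for “temperature held at”, “Fall in pressure” for “Effect”, “30” for “at its maximum, 1–5”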

Rattus norvegicus [3] = test: Antihypertensive activity as fall in systolic blood pressure after 3 hr of 10 uM/kg po dosing in Spontaneously hypertensive rats.; format: functional, Artery
Method in brief: (§2)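 Conscious spontaneously hypertensive rats dosed by gavage, about 1 mL/rat. Systolic pressure recorded by tail-cuff after warming the rats 30 min at 36 °C. Fall in systolic BP (mmHg) read versus control values; listed values are significant decreases (p ≤ 0.05), otherwise marked NS. Baseline systolic pressure 175–190 mmHg across experiments.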

Rattus norvegicus [4] = test: Antihypertensive activity as fall in systolic blood pressure after 1 hr of 100 umol/kg po dosing in Spontaneously hypertensive rats.; format: functional, Artery; method in brief: as §2
Rattus norvegicus [5] = test: Antihypertensive activity as fall in systolic blood pressure after 1 hr of 10 uM/kg po dosing in Spontaneously hypertensive rats.; format: functional, Artery; method in brief: as §2
Rattus norvegicus [6] = test: Antihypertensive activity as fall in systolic blood pressure after 1 h of 1 umol/kg po dosing in Spontaneously hypertensive rats.; format: functional, Artery; method in brief: as §2
Rattus norvegicus [7] = test: Antihypertensive activity as fall in systolic blood pressure after 3 hr of 1 umol/kg po dosing in Spontaneously hypertensive rats;NS means nonsignificant change in blood pressure.; format: functional, organism-based; conditions: Artery; method in brief: as §2
Rattus norvegicus [8] = test: Antihypertensive activity as fall in systolic blood pressure after 5 h of 100 umol/kg po dosing in Spontaneously hypertensive rats.; format: functional, Artery; method in brief: as §2
Rattus norvegicus [9] = test: Antihypertensive activity as fall in systolic blood pressure after 5 hr of 10 uM/kg po dosing in Spontaneously hypertensive rats.; format: functional, Artery; method in brief: as §2
Rattus norvegicus [10] = test: Antihypertensive activity as fall in systolic blood pressure after 5 h of 1 umol/kg po dosing in Spontaneously hypertensive rats;NS means nonsignificant change in blood pressure.; format: functional, organism-based; conditions: Artery; method in brief: as §2
Rattus norvegicus [11] = test: Antihypertensive activity as fall in systolic blood pressure after 3 h of 100 umol/kg po dosing in Spontaneously hypertensive rats.; format: functional, Artery; method in brief: as §2
Rattus norvegicus [12] = test: Antihypertensive activity as fall in systolic blood pressure after 3 hr of 1 umol/kg po dosing in Spontaneously hypertensive rats.; format: functional, Artery; method in brief: as §2
Rattus norvegicus [13] = test: Antihypertensive activity as fall in systolic blood pressure after 5 hr of 1 umol/kg po dosing in Spontaneously hypertensive rats.; format: functional, Artery; method in brief: as §2
Rattus norvegicus [14] = test: Antihypertensive activity as fall in systolic blood pressure after 1 hr of 10 uM/kg po dosing in Spontaneously hypertensive rats;NS means nonsignificant change in blood pressure.; format: functional, organism-based; conditions: Artery; method in brief: as §2
Rattus norvegicus [15] = test: Antihypertensive activity as fall in systolic blood pressure after 3 hr of 1 uM/kg po dosing in Spontaneously hypertensive rats.; format: functional, Artery; method in brief: as §2
Rattus norvegicus [16] = test: Antihypertensive activity as fall in systolic blood pressure after 1 h of 100 umol/kg po dosing in Spontaneously hypertensive rats.; format: functional, Artery; method in brief: as §2
Rattus norvegicus [17] = test: Antihypertensive activity as fall in systolic blood pressure after 1 hr of 1 uM/kg po dosing in Spontaneously hypertensive rats.; format: functional, Artery; method in brief: as §2
Rattus norvegicus [18] = test: Antihypertensive activity as fall in systolic blood pressure after 3 hr of 100 umol/kg po dosing in Spontaneously hypertensive rats.; format: functional, Artery; method in brief: as §2
Rattus norvegicus [19] = test: Antihypertensive activity as fall in systolic blood pressure after 5 hr of 1 uM/kg po dosing in Spontaneously hypertensive rats.; format: functional, Artery; method in brief: as §2
Rattus norvegicus [20] = test: Antihypertensive activity as fall in systolic blood pressure after 1 h of 0.3 umol/kg po dosing in Spontaneously hypertensive rats;NS means nonsignificant change in blood pressure.; format: functional, organism-based; conditions: Artery; method in brief: as §2
Rattus norvegicus [21] = test: Antihypertensive activity as fall in systolic blood pressure after 1 h of 3 umol/kg po dosing in Spontaneously hypertensive rats.; format: functional, Artery; method in brief: as §2
Rattus norvegicus [22] = test: Antihypertensive activity as fall in systolic blood pressure after 3 h of 0.3 umol/kg po dosing in Spontaneously hypertensive rats.; format: functional, Artery; method in brief: as §2
Rattus norvegicus [23] = test: Antihypertensive activity as fall in systolic blood pressure after 3 h of 3 umol/kg po dosing in Spontaneously hypertensive rats.; format: functional, Artery; method in brief: as §2
Rattus norvegicus [24] = test: Antihypertensive activity as fall in systolic blood pressure after 5 h of 0.3 umol/kg po dosing in Spontaneously hypertensive rats.; format: functional, Artery; method in brief: as §2
Rattus norvegicus [25] = test: Antihypertensive activity as fall in systolic blood pressure after 5 hr of 3 umol/kg po dosing in Spontaneously hypertensive rats.; format: functional, Artery; method in brief: as §2

Structure (SMILES) | ED30 (Rattus norvegicus [1]) [µM/kg] | ED30 (Rattus norvegicus [2]) [µM/kg] | further results
CCOC(=O)C1CCCN(c2nc(N)c3cc(OC)c(OC)cc3n2)C1.Cl (stereo in doubt; 6cc) | 0.2 | – | –
COc1cc2nc(N3CCC(C(O)C4CCCC4)CC3)nc(N)c2cc1OC.Cl (configuration not stated) | 0.1 | 0.7 | –
COc1cc2nc(N3CCC(C(=O)N4CCCCCCC4)CC3)nc(N)c2cc1OC.Cl | 0.02 | 0.05 | Decrease in SBP (Rattus norvegicus [3]): 29 mmHg; Decrease in SBP (Rattus norvegicus [4]): 52 mmHg; Decrease in SBP (Rattus norvegicus [5]): 29 mmHg; Decrease in SBP (Rattus norvegicus [6]): 11 mmHg; Decrease in SBP (Rattus norvegicus [7]): Not significant; Decrease in SBP (Rattus norvegicus [8]): 83 mmHg; Decrease in SBP (Rattus norvegicus [9]): 26 mmHg; Decrease in SBP (Rattus norvegicus [10]): Not significant; Decrease in SBP (Rattus norvegicus [11]): 66 mmHg
CCCCC(=O)C1CCN(c2nc(N)c3cc(OC)c(OC)cc3n2)CC1.Cl | 0.03 | 0.06 | Decrease in SBP (Rattus norvegicus [3]): 36 mmHg; Decrease in SBP (Rattus norvegicus [5]): 40 mmHg; Decrease in SBP (Rattus norvegicus [6]): 13 mmHg; Decrease in SBP (Rattus norvegicus [9]): 27 mmHg; Decrease in SBP (Rattus norvegicus [10]): Not significant; Decrease in SBP (Rattus norvegicus [12]): 14 mmHg
COc1cc2nc(N3CCC(C(O)C4CCCCC4)CC3)nc(N)c2cc1OC.Cl (configuration not stated) | 0.06 | 0.1 | Decrease in SBP (Rattus norvegicus [3]): 30 mmHg; Decrease in SBP (Rattus norvegicus [5]): 25 mmHg; Decrease in SBP (Rattus norvegicus [6]): 12 mmHg; Decrease in SBP (Rattus norvegicus [9]): 38 mmHg; Decrease in SBP (Rattus norvegicus [13]): 19 mmHg; Decrease in SBP (Rattus norvegicus [12]): 17 mmHg
CCOC(=O)C1CCCN(c2nc(N)c3cc(OC)c(OC)cc3n2)C1.Cl (stereo in doubt; 6c) | 0.8 | 20 | –
COc1cc2nc(N3CCC(C(=O)N4C(C)CCCC4C)CC3)nc(N)c2cc1OC.Cl (configuration not stated) | 0.08 | 0.2 | –
CCC(=O)C1CCN(c2nc(N)c3cc(OC)c(OC)cc3n2)CC1.Cl | 5 | 30 | –
COc1cc2nc(N3CCC(C(N)=O)CC3)nc(N)c2cc1OC.Cl | 0.1 | 0.8 | –
COc1cc2nc(N3CCC(C(=O)NC(C)(C)C)CC3)nc(N)c2cc1OC.Cl | 0.08 | 1 | –
COc1cc2nc(N3CCCC(C(=O)N4CCCC4)C3)nc(N)c2cc1OC.Cl (stereo in doubt; 6i) | 12 | 30 | –
COc1cc2nc(N3CCC(Cc4ccccc4)CC3)nc(N)c2cc1OC.Cl | 0.06 | 0.07 | –
COc1cc2nc(N3CCC(C(=O)N4CCCCC4C)CC3)nc(N)c2cc1OC.Cl (configuration not stated) | 0.1 | 0.9 | –
CCCCC(O)C1CCN(c2nc(N)c3cc(OC)c(OC)cc3n2)CC1.Cl (configuration not stated) | 0.1 | 0.7 | –
COc1cc2nc(N3CCC(C(=O)N4CCCCCC4)CC3)nc(N)c2cc1OC.Cl | 0.01 | 0.05 | –
COc1cc2nc(N3CCC(C(=O)N4CCCC4)CC3)nc(N)c2cc1OC.Cl | 0.2 | 0.4 | –
COc1cc2nc(N3CCC(C)CC3)nc(N)c2cc1OC.Cl | 0.08 | – | –
COc1cc2nc(N3CCCC(C(=O)N4CCCC4)C3)nc(N)c2cc1OC.Cl (stereo in doubt; 6ii) | 10 | 15 | –
CCOC(=O)C1CCN(c2nc(N)c3cc(OC)c(OC)cc3n2)CC1.Cl | 0.3 | 30 | –
COc1cc2nc(N3CCC(C(=O)C4CCCCC4)CC3)nc(N)c2cc1OC.Cl | 0.07 | 0.1 | Decrease in SBP (Rattus norvegicus [3]): 54 mmHg; Decrease in SBP (Rattus norvegicus [14]): Not significant; Decrease in SBP (Rattus norvegicus [6]): 15 mmHg; Decrease in SBP (Rattus norvegicus [9]): 51 mmHg; Decrease in SBP (Rattus norvegicus [10]): Not significant; Decrease in SBP (Rattus norvegicus [12]): 20 mmHg
COc1cc2nc(N3CCC(C(=O)c4cccs4)CC3)nc(N)c2cc1OC.Cl | 0.2 | 6 | –
COc1cc2nc(N3CCC(C(=O)N4CCC4)CC3)nc(N)c2cc1OC.Cl | 0.07 | 0.4 | –
COc1cc2nc(N3CCC(C(=O)N4CCCCC4)CC3)nc(N)c2cc1OC.Cl | 0.02 | 0.08 | –
COc1cc2nc(N3CCN(C(=O)c4ccco4)CC3)nc(N)c2cc1OC [PRAZOSIN] | 0.01 | 0.03 | Decrease in SBP (Rattus norvegicus [3]): 36 mmHg; Decrease in SBP (Rattus norvegicus [15]): 30 mmHg; Decrease in SBP (Rattus norvegicus [16]): 38 mmHg; Decrease in SBP (Rattus norvegicus [5]): 38 mmHg; Decrease in SBP (Rattus norvegicus [17]): 29 mmHg; Decrease in SBP (Rattus norvegicus [18]): 30 mmHg; Decrease in SBP (Rattus norvegicus [8]): 26 mmHg; Decrease in SBP (Rattus norvegicus [9]): 34 mmHg; Decrease in SBP (Rattus norvegicus [19]): 26 mmHg
COc1cc2nc(N3CCC(C(C)O)CC3)nc(N)c2cc1OC.Cl (configuration not stated) | 0.5 | 0.7 | –
COc1cc2nc(N3CCC(C(=O)OCC(C)(C)C)CC3)nc(N)c2cc1OC.Cl | 0.03 | 2 | –
COc1cc2nc(N3CCC(C(=O)C4CCCC4)CC3)nc(N)c2cc1OC.Cl | 0.06 | 0.09 | Decrease in SBP (Rattus norvegicus [3]): 54 mmHg; Decrease in SBP (Rattus norvegicus [20]): Not significant; Decrease in SBP (Rattus norvegicus [5]): 45 mmHg; Decrease in SBP (Rattus norvegicus [6]): 18 mmHg; Decrease in SBP (Rattus norvegicus [21]): 34 mmHg; Decrease in SBP (Rattus norvegicus [22]): 11 mmHg; Decrease in SBP (Rattus norvegicus [23]): 34 mmHg; Decrease in SBP (Rattus norvegicus [24]): 11 mmHg; Decrease in SBP (Rattus norvegicus [9]): 50 mmHg; Decrease in SBP (Rattus norvegicus [25]): 35 mmHg; Decrease in SBP (Rattus norvegicus [13]): 21 mmHg; Decrease in SBP (Rattus norvegicus [12]): 20 mmHg
COc1cc2nc(N3CCC(C(=O)N4C(C)CCC4C)CC3)nc(N)c2cc1OC.Cl (configuration not stated) | 0.08 | 0.2 | –
